Converted amounts (≈) assume the structure as drawn.
Legend:
Type in all cases: functional
[1] = Cytotoxicity against human Hep2 cells assessed a growth inhibition by rapid microtiter technique; conditions: HEp-2, read-out: ED50 (the source's name)
How it was run: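 Human laryngeal epidermoid carcinoma H.Ep.-2 cells run in a rapid microtiter cytotoxicity assay. ED50 is calculated as the dose that inhibits net cell growth to 50% of control growth. Compounds with ED50 ≤ 4 µg/mL are scored active.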

[2] = test system: W256; assay: Antitumor activity against […] allografted in Sprague-Dawley rat assessed as increase in survival rate at 2.5 mg/kg/day, ip relative to control; conditions: route intraperitoneal
How it was run: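 Walker 256 ascites carcinosarcoma: 10^6 tumor cells implanted ip into male Sprague-Dawley rats (~80 g), with daily ip dosing of compounds. Result expressed as T/C; a T/C ≥ 125% counts as active. Melphalan was the positive standard. Animal numbers per group were recorded for each test.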

[3] = test system: P388; assay: Antitumor activity against mouse P388 cells allografted in DBA/2 mouse assessed as increase in survival rate at 4 mg/kg/day, ip administered for 2 weeks relative to control; conditions: route intraperitoneal
[4] = test system: P388; assay: Antitumor activity against mouse P388 cells allografted in DBA/2 mouse assessed as increase in survival rate at 16.8 mg/kg/day, ip administered for 2 weeks relative to control; conditions: route intraperitoneal
[5] = test system: P388; assay: Antitumor activity against mouse P388 cells allografted in DBA/2 mouse assessed as increase in survival rate at 5 mg/kg/day, ip administered for 2 weeks relative to control; conditions: route intraperitoneal
[6] = test system: P388; assay: Antitumor activity against mouse P388 cells allografted in DBA/2 mouse assessed as increase in survival rate at 25 mg/kg/day, ip administered for 2 weeks relative to control; conditions: route intraperitoneal
[7] = test system: W256; assay: Antitumor activity against […] allografted in Sprague-Dawley rat assessed as increase in survival rate at 1.25 mg/kg/day, ip relative to control; conditions: route intraperitoneal

CC1(COC(=O)/C=C/c2ccccc2)CC=CC1=O (stereo not drawn)
EC50 [1]: 3.5 µg/mL (≈ 13.7 µM)
T/C [2]: 136%
T/C [3]: 131%

C=C1C(=O)O[C@@H]2C[C@@H](C)[C@@H]3C=CC(=O)[C@@]3(C)[C@@H](O)[C@H]12 [HELENALIN]
EC50 [1]: 0.08 µg/mL (≈ 0.305 µM)
T/C [4]: 127%
T/C [2]: 316%

CC1(CO)CC=CC1=O (stereo not drawn)
EC50 [1]: 15.8 µg/mL (≈ 125 µM)
T/C [2]: 100%
T/C [5]: 105%

O=c1[nH]cc(F)c(=O)[nH]1 [FLUOROURACIL]
T/C [6]: 186%

CCOC(=O)/C=C/c1ccccc1 [ETHYL CINNAMATE]
EC50 [1]: > 50 µg/mL

CC(=O)OCC1(C)CC=CC1=O (stereo not drawn)
EC50 [1]: 18.3 µg/mL (≈ 109 µM)
T/C [2]: 105%
T/C [5]: 105%

N[C@@H](Cc1ccc(N(CCCl)CCCl)cc1)C(=O)O [MELPHALAN]
T/C [2]: 317%
T/C [6]: 168%

O=C1C=CCC1
EC50 [1]: > 50 µg/mL
T/C [2]: 188%
T/C [5]: 121%

CC1(COC(=O)CCCCCCCCC(=O)OCC2(C)CC=CC2=O)CC=CC1=O (stereo not drawn)
EC50 [1]: 14.6 µg/mL (≈ 34.9 µM)
T/C [2]: 108%
T/C [3]: 109%

COc1cc(C(=O)OCC2(C)CC=CC2=O)cc(OC)c1OC (stereo not drawn)
EC50 [1]: 3.6 µg/mL (≈ 11.2 µM)
T/C [7]: 223%
T/C [5]: 140%

CCOC(=O)C1(C)CC=CC1=O (stereo not drawn)
EC50 [1]: 17.2 µg/mL (≈ 102 µM)
T/C [2]: 103%
T/C [5]: 103%
